Assay results reported in paper PMC12311552 (Molecular Metabolism, 2025).
One block for each molecule: values may come before it. Numbered stars: 1 amine (or outer) side, 2 acyl side, 3 side chain; on linkers, the order of the positions; unused ones are H or OH. Side chains are listed from the residue outwards. Peptide text beside a SMILES is read from it. * marks the point of attachment. Cy5(nonsulfonated) = CN1C(=CC=CC=CC2=[N+](CCCCCC(=O)*)c3ccccc3C2(C)C)C(C)(C)c2ccccc21; C18 diacid = O=C(O)CCCCCCCCCCCCCCCCC(=O)*; γGlu = O=C(O)[C@H](CCC(=O)[*:2])N[*:1]; Isovaleryl = CC(C)CC(=O)*; AEEA = NCCOCCOCC(=O)O

Key:
male NMRI mice = test: Acute food intake in lean mice; format: in vivo, mouse
Method in brief: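 Males, 5 weeks old on arrival, 4/cage, lights off 3 PM, chow ad libitum. Randomised by bodyweight (n = 7–8/group) with a vehicle group (50 mM phosphate pH 7.0, 5% mannitol; 5 mL/kg). Fasted from 6 h before night, dosed SC once 1 h before dark. Hourly food intake over 24 h as % of vehicle mean. ED50 by nonlinear fit.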

male C57BL/6JRj mice = test: Acute gastric emptying in lean mice; format: in vivo, mouse
Method in brief: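 Males aged 9–10 weeks were fasted 8.5 h, then a basal blood glucose sample was taken for randomisation. After a further 30 min fast they got one SC dose. At 3 h, glucose 2 g/kg plus acetaminophen 100 mg/kg was gavaged (10 mL/kg). Blood acetaminophen and glucose were measured pre-load (20 min) and at 10, 30 and 60 min post-load. Gastric emptying was read as change in acetaminophen exposure.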

diet-induced obese mice = test: Subchronic, repeated dose study in diet-induced obese mice; format: in vivo, mouse; settings: DIO mice
human NPY4R = human NPY4R (Homo sapiens, UniProt P50391); test: Competitive radioligand binding, membrane preparations, 125I-PP; settings: up to 1 μM
[1] = system: Diet-induced obese (DIO) male C57BL6/J mice; test: 3D whole-brain c-Fos imaging; format: in vivo, mouse; settings: 8 nmol/kg, 4 h after dosing
Method in brief: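 Perfused 4 h post-dose. Brains were c-Fos immunolabelled, iDISCO+-cleared and imaged whole by light-sheet microscopy. c-Fos+ cells were atlas-mapped and counted per region, with region-wise statistics against vehicle.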

[2] = Pharmacokinetic study in dogs; format: in vivo; settings: male, beagle, dog, plasma, sc, 5 nmol/kg
Method in brief: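 Male beagles were dosed once, IV 1.25 nmol/kg (N = 2) or SC 5 nmol/kg (N = 3). Plasma was sampled at several times after dosing, stored at -20 °C, and assayed by LC-MS/MS.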

[3] = Pharmacokinetic study in mice; format: in vivo; settings: male, NMRI, mouse, plasma, sc, 30 nmol/kg
Method in brief: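 Male NMRI mice got a single dose of 30 nmol/kg, IV (N = 2) or SC (N = 3), in 50 mM phosphate pH 7.0 with 5% mannitol at 5 mL/kg. Plasma was sampled at several times after dosing, stored at -20 °C, and quantified by LC-MS/MS.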

cynomolgus monkeys = test: Cardiovascular study in cynomolgus monkeys; format: in vivo, cynomolgus monkey; settings: subcutaneous supratherapeutic doses
human NPY1R = target: T1, human NPY1R (Homo sapiens, UniProt P25929); test: Competitive radioligand binding, membrane preparations, 125I-PYY1–36; settings: up to 1 μM
T1 sequence (P25929 1-384): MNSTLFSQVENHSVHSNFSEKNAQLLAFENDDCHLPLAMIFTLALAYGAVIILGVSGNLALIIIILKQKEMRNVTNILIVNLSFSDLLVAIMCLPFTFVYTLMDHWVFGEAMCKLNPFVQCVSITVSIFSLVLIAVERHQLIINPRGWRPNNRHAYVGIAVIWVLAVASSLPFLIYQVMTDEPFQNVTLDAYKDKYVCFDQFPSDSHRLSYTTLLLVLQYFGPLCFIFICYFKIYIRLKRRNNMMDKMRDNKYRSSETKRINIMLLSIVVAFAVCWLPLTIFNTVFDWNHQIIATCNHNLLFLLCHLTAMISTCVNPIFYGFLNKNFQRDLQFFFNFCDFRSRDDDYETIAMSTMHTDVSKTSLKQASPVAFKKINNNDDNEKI

[4] = system: Chow-fed male C57BL/6JRj mice; test: 3D whole-brain imaging by light-sheet fluorescence microscopy; format: in vivo, mouse; settings: single s.c. dose 100 nmol/kg; SFO, AP, ME, choroid plexus, ARH
Method in brief: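 Chow-fed males (n = 8/group) got one SC dose of unlabelled test compound or a Cy5-labelled analogue (Lys10), each 100 nmol/kg, and were killed at 6 h. Competition group: unlabelled 100 nmol/kg SC at 0, 8 and 24 h, labelled analogue 1 h later, killed after 1 h. Tongue was positive control. Tissue was perfusion-fixed, cleared and light-sheet imaged, giving atlas-aligned regional mean fluorescence (CVOs, ARH).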

human NPY2R (human) = human NPY2R (human) (UniProt P49146); test: radioligand binding
human NPY2R (human), sequence (P49146 whole entry): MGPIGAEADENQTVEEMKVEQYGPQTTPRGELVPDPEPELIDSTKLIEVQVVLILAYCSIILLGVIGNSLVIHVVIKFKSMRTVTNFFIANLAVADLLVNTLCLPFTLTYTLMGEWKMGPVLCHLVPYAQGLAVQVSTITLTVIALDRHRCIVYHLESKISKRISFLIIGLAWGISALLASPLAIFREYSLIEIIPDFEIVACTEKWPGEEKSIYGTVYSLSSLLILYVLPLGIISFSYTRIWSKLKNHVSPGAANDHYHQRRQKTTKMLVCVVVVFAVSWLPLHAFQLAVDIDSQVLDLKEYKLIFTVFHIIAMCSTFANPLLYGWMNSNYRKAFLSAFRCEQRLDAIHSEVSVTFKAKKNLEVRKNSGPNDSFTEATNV

human NPY4R, sequence (P50391 whole entry): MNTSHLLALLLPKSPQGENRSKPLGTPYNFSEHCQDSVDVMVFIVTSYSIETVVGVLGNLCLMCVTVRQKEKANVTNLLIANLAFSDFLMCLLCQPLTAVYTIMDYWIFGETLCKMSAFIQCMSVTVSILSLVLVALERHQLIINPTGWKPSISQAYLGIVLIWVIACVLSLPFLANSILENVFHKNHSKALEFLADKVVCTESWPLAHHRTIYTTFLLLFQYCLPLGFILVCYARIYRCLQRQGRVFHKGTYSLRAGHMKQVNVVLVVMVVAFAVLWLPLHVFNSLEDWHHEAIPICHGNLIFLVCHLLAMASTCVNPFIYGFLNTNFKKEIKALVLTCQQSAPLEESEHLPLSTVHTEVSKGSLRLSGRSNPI

binding to human NPY subtype 4 (human NPY4R): no binding was detected | MRT [2]: 103 h | Tmax [3]: 3 h | binding to human NPY subtype 1 (human NPY1R): no binding was detected
Molecule: CC[C@H](C)[C@H](NC(=O)[C@H](CCC(=O)O)NC(=O)[C@H](CCC(=O)O)NC(=O)[C@@H]1CCCN1C(=O)[C@H](CO)NC(=O)[C@H](C)NC(=O)[C@H](CC(=O)O)NC(=O)[C@H](CCC(=O)O)NC(=O)[C@H](CCC(=O)O)NC(=O)[C@@H]1CCCN1C(=O)[C@H](CCCCNC(=O)COCCOCCNC(=O)COCCOCCNC(=O)CC[C@H](NC(=O)CCCCCCCCCCCCCCCCC(=O)O)C(=O)O)NC(=O)[C@H](C)NC(=O)[C@@H]1CCCN1C(=O)[C@H](C)NC(=O)CC(C)C)C(=O)N[C@@H](CCC(N)=O)C(=O)N[C@@H](CCCNC(=N)N)C(=O)N[C@@H](Cc1ccc(O)cc1)C(=O)N[C@@H](Cc1ccc(O)cc1)C(=O)N[C@H](C(=O)N[C@@H](CO)C(=O)N[C@@H](CC(C)C)C(=O)N[C@@H](CCCNC(=N)N)C(=O)N[C@@H](Cc1c[nH]cn1)C(=O)N[C@@H](Cc1ccc(O)cc1)C(=O)N[C@@H](Cc1ccc(O)cc1)C(=O)N[C@@H](CC(N)=O)C(=O)N[C@@H](Cc1c[nH]c2ccccc12)C(=O)N[C@@H](CC(C)C)C(=O)N[C@H](C(=O)N[C@@H](CCCNC(=N)N)C(=O)N[C@@H](CCC(N)=O)C(=O)N[C@@H](CCCNC(=N)N)C(=O)N[C@@H](Cc1ccc(O)cc1)C(N)=O)[C@@H](C)O)C(C)C [BI 1820237]
Emax, inhibition of food intake over 24 h (male NMRI mice; at the maximal tested dose of 100 nmol/kg): ~85% | ED50, inhibition of food intake over 24 h (male NMRI mice; single subcutaneous dose): 14 nmol/kg | ED50, reduction of gastric emptying (male C57BL/6JRj mice; lean mice, single dose, acetaminophen exposure): ~2 nmol/kg | Glucose excursion (male C57BL/6JRj mice; oral glucose 2 g/kg, same experiment): not affected | weight of the epididymal adipose tissue compared with the vehicle group (diet-induced obese mice; study end, BI 1820237 1 nmol/kg alone or with survodutide 7.5 nmol/kg): did not reduce | food intake reduction on Day 1, 24 h post-dosing (diet-induced obese mice; 3 nmol/kg once daily s.c.): 18% | food intake reduction on Day 1, 24 h post-dosing (diet-induced obese mice; 10 nmol/kg once daily s.c.): 59% | maximal bodyweight-lowering effect (reduction) (diet-induced obese mice; 30 nmol/kg at Day 5 of dosing): 9% | food intake reduction on Day 1, 24 h post-dosing (diet-induced obese mice; 30 nmol/kg once daily s.c.): 71% | bodyweight reduction at the end of the study (non-significant) (diet-induced obese mice; 30 nmol/kg once daily, 4 weeks): 2% | food intake after 4–5 days of dosing (diet-induced obese mice; 100 nmol/kg once daily): higher than the food intake in the vehicle group | food intake reduction on Day 1, 24 h post-dosing (diet-induced obese mice; 100 nmol/kg once daily s.c.): 56% | food intake after 4–5 days of dosing (diet-induced obese mice; 3, 10 and 30 nmol/kg once daily): returned to the level of the vehicle-treated group | effect on bodyweight at the end of the study (diet-induced obese mice; other doses (3, 10, 100 nmol/kg) once daily, 4 weeks): no effect | whole-brain c-Fos expression compared with vehicle [1]: little or no difference | emesis (cynomolgus monkeys): induced emesis

Molecule: CC[C@H](C)[C@H](NC(=O)[C@H](CCC(=O)O)NC(=O)[C@H](CCC(=O)O)NC(=O)[C@@H]1CCCN1C(=O)[C@H](CO)NC(=O)[C@H](C)NC(=O)[C@H](CC(=O)O)NC(=O)[C@H](CCCCNC(=O)CCCCC[N+]1=C(C=CC=CC=C2N(C)c3ccccc3C2(C)C)C(C)(C)c2ccccc21)NC(=O)[C@H](CCC(=O)O)NC(=O)[C@@H]1CCCN1C(=O)[C@H](CCCCNC(=O)COCCOCCNC(=O)COCCOCCNC(=O)CC[C@H](NC(=O)CCCCCCCCCCCCCCCCC(=O)O)C(=O)O)NC(=O)[C@H](C)NC(=O)[C@@H]1CCCN1C(=O)[C@H](C)NC(=O)CC(C)C)C(=O)N[C@@H](CCC(N)=O)C(=O)N[C@@H](CCCNC(=N)N)C(=O)N[C@@H](Cc1ccc(O)cc1)C(=O)N[C@@H](Cc1ccc(O)cc1)C(=O)N[C@H](C(=O)N[C@@H](CO)C(=O)N[C@@H](CC(C)C)C(=O)N[C@@H](CCCNC(=N)N)C(=O)N[C@@H](Cc1c[nH]cn1)C(=O)N[C@@H](Cc1ccc(O)cc1)C(=O)N[C@@H](Cc1ccc(O)cc1)C(=O)N[C@@H](CC(N)=O)C(=O)N[C@@H](Cc1c[nH]c2ccccc12)C(=O)N[C@@H](CC(C)C)C(=O)N[C@H](C(=O)N[C@@H](CCCNC(=N)N)C(=O)N[C@@H](CCC(N)=O)C(=O)N[C@@H](CCCNC(=N)N)C(=O)N[C@@H](Cc1ccc(O)cc1)C(N)=O)[C@@H](C)O)C(C)C [BI 3005788] (Isovaleryl-APAK([AEEA-AEEA-γGlu-C18 diacid])PEK(Cy5(nonsulfonated))DASPEEIQRYYVSLRHYYNWLTRQRY-NH2; N-terminus and C-terminus assumed)
lowering of food intake up to 6 h post-dosing (male NMRI mice; acute dose 100 nmol/kg, Fig. S3a–b): comparable with BI 1820237 dosed at 30 nmol/kg | fluorescence signal distribution in the mouse brain [4]: accumulated in 5 circumventricular organs

Ki (human NPY2R (human)): 0.82 nM
Molecule: BI 1820237 (peptide)

Molecule: survodutide [reference compound]
bodyweight lowering versus baseline (diet-induced obese mice; after 28 days, survodutide 7.5 nmol/kg): 17% | bodyweight lowering compared with the vehicle group (diet-induced obese mice; after 28 days, survodutide 7.5 nmol/kg alone or with 1 nmol/kg BI 1820237): 21% | lean mass (diet-induced obese mice; survodutide alone, or with 3 nmol/kg BI 1820237 at study start or 1 nmol/kg at Day 8): No significant change
